From PubChem BioAssay
Hits are enriched below; roughly 3% of the tested compounds scored in any of these assays.
Kir21 inh: inhibitors of mouse Kir2.1 inward-rectifier potassium channel; Inward rectifier potassium channel 2 (Mus musculus), P35561; HEK293-Kir2.1, FluxOR thallium flux fluorescence; stronger effect = lower value; B-score at 10 µM; 310,000 compounds, 0.85% hits; AID 1672, 2009;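 active means fluorescence ratio B-score at or below minus 3 SD of library scores, with starting-brightness B-score within 2 SD, cut at about -4.2 in these data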;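 further: channel flux triggered by added potassium and thallium sulfate stimulus; B-score of peak minus minimum fluorescence over baseline after thallium stimulus; more negative B-score means stronger Kir2.1 block with less thallium influx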
FID counter: compounds displacing fluorescent DNA intercalator, primary screen, artefact control for HCV NS3 helicase inhibitor project, biochemical, FID fluorescence; AID 1845, 2009; 290,000 compounds, 0.17% hits; inhibition, % at 7.9 µM; DNA fluorescent intercalator displacement; in the data active means inhibition above about 37%;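 further: higher means more ethidium bromide displaced from hairpin DNA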
SR-BI uptake up: activators of SR-BI mediated DiI-HDL uptake, primary screen, ldlA[mSR-BI] CHO cells, DiI fluorescence; 3 h; 100 = double the neutral-control signal; activation, % at 12.5 µM; 320,000 compounds, 0.096% hits; AID 504775, 2011;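 active means mean replicate activation of at least 60% and every replicate at or above 60%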
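material = CHO ldlA[mSR-BI] cells | medium = Ham's F12 with 0.5% BSA, HEPES 25 mM, pH 7.4 | reagent = fluorescent DiI-HDL, 10 µg/mL final | compound dosing = single-point compound dose | incubation = 3 h, 37 °C | measured by = bottom-read fluorescence, 550/595 nm | measure = HDL uptake via cellular fluorescence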
TMEM16A act: TMEM16A chloride channel activators or potentiators, primary screen, cell-based, HTS. Anoctamin-1 (Mus musculus), Q8BHY3. HEK293 TMEM16A/YFP-H148Q/I152L, iodide quench fluorescence; stronger effect = lower value. B-score at 10 µM. 340,000 compounds, 0.3% hits;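 active means fluorescence-ratio B-score plate-corrected deviation score at least 3 library SD below zero, with starting fluorescence score within 5 deviations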;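 further: channel opened by trigger with iodide after compound preincubation; score built on the fluorescence ratio of max minus min over baseline; more negative score means more quench and so TMEM16A activation or potentiation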
Target sequence (Q8BHY3 whole entry, looked up): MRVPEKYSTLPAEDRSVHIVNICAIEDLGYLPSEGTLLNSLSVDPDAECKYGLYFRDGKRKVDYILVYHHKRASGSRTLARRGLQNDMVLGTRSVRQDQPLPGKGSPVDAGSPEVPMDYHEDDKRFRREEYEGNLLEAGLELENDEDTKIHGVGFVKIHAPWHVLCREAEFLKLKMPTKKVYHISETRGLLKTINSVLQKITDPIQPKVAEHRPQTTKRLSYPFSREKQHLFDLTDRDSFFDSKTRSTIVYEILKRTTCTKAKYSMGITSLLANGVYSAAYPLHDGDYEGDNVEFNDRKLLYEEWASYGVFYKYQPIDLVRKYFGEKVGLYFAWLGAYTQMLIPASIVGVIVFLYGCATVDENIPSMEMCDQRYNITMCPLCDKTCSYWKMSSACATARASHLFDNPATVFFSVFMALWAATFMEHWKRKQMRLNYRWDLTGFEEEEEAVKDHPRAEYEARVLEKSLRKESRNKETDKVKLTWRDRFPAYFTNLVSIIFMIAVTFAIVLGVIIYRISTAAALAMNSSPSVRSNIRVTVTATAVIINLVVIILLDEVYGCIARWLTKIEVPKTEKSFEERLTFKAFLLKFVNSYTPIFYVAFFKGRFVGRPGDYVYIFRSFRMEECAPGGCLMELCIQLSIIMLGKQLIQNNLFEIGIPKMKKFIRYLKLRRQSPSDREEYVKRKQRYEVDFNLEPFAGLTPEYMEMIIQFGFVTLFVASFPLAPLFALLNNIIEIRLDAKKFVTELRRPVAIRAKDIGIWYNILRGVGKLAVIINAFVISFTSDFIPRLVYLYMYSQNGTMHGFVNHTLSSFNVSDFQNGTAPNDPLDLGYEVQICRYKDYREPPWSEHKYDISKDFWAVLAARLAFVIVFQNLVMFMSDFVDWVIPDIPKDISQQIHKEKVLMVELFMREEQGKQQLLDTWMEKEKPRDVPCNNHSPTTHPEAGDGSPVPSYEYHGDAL
ANO1 block: TMEM16A chloride channel inhibitors, primary screen, cell-based, HTS; normalized B-score (activity score, 25-100; higher = stronger inhibition) at 10 µM; 310,000 compounds, 1.2% hits; HEK293 TMEM16A/YFP iodide influx fluorescence, ionomycin; Anoctamin-1 (Mus musculus), Q8BHY3;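 active means ratio plate-corrected score three or more library SD toward inhibition, starting fluorescence score within five deviations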;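 further: score derived from kinetic fluorescence span divided by baseline fluorescence per well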
SR-BI HDL uptake: inhibitors of SR-BI mediated HDL lipid uptake, primary screen, ldlA[mSR-BI] cells, fluorescence, single point; 320,000 compounds, 0.96% hits; ldlA[mSR-BI] CHO cells, DiI-HDL uptake fluorescence, 3 h; Scavenger receptor class B member 1 (Mus musculus), Q61009; inhibition, % at 12.5 µM; AID 488896, 2010;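 active means mean replicate inhibition of at least 70% and a set share of replicates each scoring 70 or more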
A number is an active result.

O=C(Nc1c2c(nn1-c1cccc(Cl)c1)CS(=O)(=O)C2)c1ccc2c(c1)OCO2 was read as Kir21 inh inactive, FID counter inactive, SR-BI uptake up inactive, TMEM16A act inactive, ANO1 block inactive and SR-BI HDL uptake inactive.
Screening Cc1ccc(NC(=O)c2cc(NC(=O)c3ccco3)ccc2N2CCCCC2)cc1 returned Kir21 inh inactive, FID counter inactive, SR-BI uptake up inactive, TMEM16A act inactive, ANO1 block inactive and SR-BI HDL uptake 73.
`CCN(CC)C(=S)SCc1csc(CC(=O)Nc2ccccc2C)n1` gave Kir21 inh inactive, FID counter inactive, SR-BI uptake up inactive, TMEM16A act inactive, ANO1 block inactive and SR-BI HDL uptake inactive.
`COc1ccc(OCC(=O)N/N=C/c2cccn2-c2cccc(C(=O)O)c2)cc1` gave SR-BI uptake up inactive, TMEM16A act inactive and SR-BI HDL uptake inactive.
`Cc1c(C(=O)NN)[nH]c2ccc([N+](=O)[O-])cc12` gave Kir21 inh inactive, FID counter inactive, TMEM16A act inactive and ANO1 block inactive.
CC(C)n1ncc2c(C(=O)Nc3cccc(S(=O)(=O)N(C)C)c3)cc(C3CC3)nc21 was read as SR-BI uptake up inactive, TMEM16A act inactive and SR-BI HDL uptake 76.3.
Cc1ccc(S(=O)(=O)Nc2ccc(O)c3cccnc23)cc1 was read as Kir21 inh -4.5, FID counter inactive, SR-BI uptake up inactive, TMEM16A act inactive, ANO1 block inactive and SR-BI HDL uptake inactive.
For COc1ccc(Nc2sc(C(=O)c3ccc(Cl)cc3)c(N)c2C(=O)Nc2ccccc2OC)cc1 the results were Kir21 inh inactive, FID counter inactive, SR-BI uptake up inactive, TMEM16A act inactive, ANO1 block inactive and SR-BI HDL uptake 93.
`Cc1ccc(-c2nn(-c3ccccc3)cc2/C=N/n2c(-c3cccs3)n[nH]c2=S)cc1` gave Kir21 inh inactive, FID counter inactive, TMEM16A act inactive and ANO1 block inactive.
Screening CN(C)Cc1ccccc1Sc1cccc2ccccc12 returned Kir21 inh -5.3, FID counter inactive, SR-BI uptake up inactive, TMEM16A act inactive, ANO1 block inactive and SR-BI HDL uptake inactive.
Screening Cc1cccc(C(=O)c2c(N)sc3c2CCC(C)C3)c1 (configuration not stated) returned Kir21 inh inactive, FID counter inactive, SR-BI uptake up inactive, TMEM16A act inactive, ANO1 block inactive and SR-BI HDL uptake 73.
CN(C)S(=O)(=O)c1cc(NC(=O)COC(=O)Cc2ccc(Cl)cc2Cl)ccc1Cl was read as Kir21 inh inactive, FID counter inactive, SR-BI uptake up inactive, TMEM16A act inactive, ANO1 block inactive and SR-BI HDL uptake inactive.
O=C(NCCOc1ccccc1F)C1CC(=O)N(c2ccc3c(c2)OCCO3)C1 (configuration not stated) was read as SR-BI uptake up inactive, TMEM16A act inactive and SR-BI HDL uptake inactive.
For C(=N\Nc1nc2ccccc2s1)/c1cccs1 the results were Kir21 inh inactive, FID counter inactive, SR-BI uptake up inactive, TMEM16A act inactive, ANO1 block inactive and SR-BI HDL uptake inactive.
Screening CC1CCCCC12NC(=O)N(CC(=O)OCC(=O)c1ccc(OC(F)F)cc1OC(F)F)C2=O (configuration not stated) returned Kir21 inh inactive, FID counter inactive, SR-BI uptake up inactive, TMEM16A act inactive, ANO1 block inactive and SR-BI HDL uptake inactive.
Screening COC(=O)C(Nc1ccccc1Cl)(c1cc(C)c(O)c(C)c1)C(F)(F)F (configuration not stated) returned Kir21 inh inactive, FID counter inactive, SR-BI uptake up inactive, TMEM16A act inactive, ANO1 block 100 and SR-BI HDL uptake inactive.
For Cn1nnnc1N=N/C(=N/Nc1ccccc1)c1ccccc1 the results were Kir21 inh inactive, FID counter inactive, SR-BI uptake up inactive, TMEM16A act inactive, ANO1 block inactive and SR-BI HDL uptake inactive.
